Experimental findings from ChEMBL document CHEMBL3091364, “Benzyloxybenzylammonium chlorides: Simple amine salts that display anticonvulsant activity” (Bioorg Med Chem, 2013) are described below.

Active and inactive are the calls of the source. The rule behind the calls is not given here.

One may read the ED50 as the dose that gives a 50% effect, or the effect in half of the subjects.

The subject of experiment [1] is Mus musculus. The experiment can be described thus: Anticonvulsant activity in ip dosed albino CF-1 mouse assessed as protection against subcutaneous metrazol-induced seizure measured at 0.5 hrs. Particulars: albino CF-1, 0.5 h. It counts as functional. The gist of the method:
(§1)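 Screened under the NINDS ASP in male albino Carworth Farms No. 1 mice (ip) or male albino Sprague-Dawley rats (ip or po), using MES, 6 Hz (32 mA) and subcutaneous pentylenetetrazol seizure tests. Initial qualitative tests used preset doses (e.g., 30, 50, 100 mg/kg). ED50 values with 95% confidence intervals came from dose–response data collected at the time of peak effect.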

For experiment [2], the system named is Rattus norvegicus. The experiment can be described thus: Anticonvulsant activity in ip dosed albino Sprague-Dawley rat assessed as protection against maximal electroshock-induced seizures measured at 0.25 to 0.5 hrs. It counts as functional. Summed up: as §1
Experiment [3] is filed under the species Rattus norvegicus. The experiment can be described thus: Induction of Na+ channel slow inactivation in rat embryonic cortical neurons at 10 uM by whole-cell voltage clamp assay.
The species named for experiment [4] is Rattus norvegicus. The experiment can be described thus: Activity at Na+ channel in rat embryonic cortical neurons assessed as effect on total macroscopic sodium current at 10 uM by whole-cell voltage clamp assay.
In experiment [5] the test system is Rattus norvegicus. Nature of the experiment: Anticonvulsant activity in po dosed albino Sprague-Dawley rat assessed as protection against maximal electroshock-induced seizures measured at 1 hr. Format: functional. The gist of the method:
as §1
(In general: The maximal electroshock test induces tonic seizures with an electrical stimulus.)

Experiment [6] deals with Mus musculus. The experiment can be described thus: Anticonvulsant activity in corneally kindled mouse assessed as protection against seizure at 20 mg/kg, ip. Also noted: dose 20 mg/kg. Format: functional, organism-based. Summed up:
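Corneally kindled mouse seizure model with ip dosing. Protection was scored in 4 animals, and the average seizure score was recorded.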

Experiment [7] is filed under the species Rattus norvegicus. Nature of the experiment: Induction of voltage-dependent Na+ channel activation in rat embryonic cortical neurons at 10 uM by whole-cell voltage clamp assay (reference value: - 39 +/- 7.8 mV).

On to `Cl.NCc1ccc(OCc2cccc(OC(F)(F)F)c2)cc1`, for which the 50% effective dose (ED50) was > 170 mg/kg in experiment [1] and < 30 mg/kg in experiment [2].

As to `Cl.NCc1ccc(OCc2ccccc2OC(F)(F)F)cc1`, the result in experiment [3] and in experiment [6] was Active. Further, in experiment [4], the result was inactive. Further, the 50% effective dose (ED50) in experiment [5] is 30 mg/kg. Further, in experiment [7], the V1/2 is -35.3 mV.
